Among the data in ChEMBL document CHEMBL2429794, “Tuning the antibacterial activity of amphiphilic neamine derivatives and comparison to paromamine homologues” (J Med Chem, 2013) are MIC, viability and selectivity ratio values, retold here.

Converted amounts (≈) assume the structure as drawn.

Data set [1] concerns Acinetobacter lwoffii. Description: Antibacterial activity against Acinetobacter lwoffii ATCC 17925 after 24 hrs by geometric microdilution method. Type of data set: functional. The conditions noted are these: ATCC 17925, 24 h. (In general: Broth dilution looks for growth in wells or tubes with falling amounts of substance.)
The subject of data set [2] is Pseudomonas aeruginosa. Description: Antibacterial activity against Pseudomonas aeruginosa F03 expressing AAC6'-2A after 24 hrs by geometric microdilution method. The data set is classed as functional. The conditions noted are these: F03, 24 h.
A further data set concerns Klebsiella pneumoniae. Description: Antibacterial activity against Klebsiella pneumoniae ATCC 700603 after 24 hrs by geometric microdilution method. Type of data set: functional. To be noted: ATCC 700603, 24 h.
The test system of data set [3] is Staphylococcus aureus. Description: microbe, parasite or virus in culture. The conditions noted are these: ATCC 25923, 24 h.
Data set [4] relates to Staphylococcus aureus. Description: Antibacterial activity against 14- and 15-membered macrolide-resistant Staphylococcus aureus expressing MsrA efflux pump after 24 hrs by geometric microdilution method. Type of data set: functional. The method in brief: (§1)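 Broth cultures were incubated in plates at 37 °C, and growth was read as absorbance at 650 nm after 1, 4, 7 and 24 h. Ampicillin (16 mg/L) was the positive control and DMSO the negative control. Each MIC (μg/mL) is the average of at least three determinations.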

Data set [5] deals with Escherichia coli. The data set is described as follows: Antibacterial activity against Escherichia coli L58058.1 expressing ANT2''-1A after 24 hrs by geometric microdilution method. Type of data set: functional. The conditions noted are these: L58058.1, 24 h.
Data set [6] relates to Staphylococcus aureus. The data set is described as follows: Antibacterial activity against Staphylococcus aureus expressing aminoglycoside-3'-O-phosphoryltransferase after 24 hrs by geometric microdilution method. Type of data set: functional. The method in brief: as §1
For data set [7], the system named is Escherichia coli. Description: microbe, parasite or virus in culture. To be noted: ATCC 25922, 24 h.
Data set [8] deals with Staphylococcus aureus. Description: Antibacterial activity against vancomycin-resistant Staphylococcus aureus VRS2 after 24 hrs by geometric microdilution method. The data set is classed as functional. To be noted: VRS2, 24 h. The method in brief: as §1
For data set [9], the system named is Staphylococcus aureus. Description: Antibacterial activity against Staphylococcus aureus expressing aminoglycoside-[…] after 24 hrs by geometric microdilution method. Type of data set: functional. The method in brief:
as §1

Data set [10] can be described thus: Cytotoxicity against murine J774 cells assessed as cell viability at 10 uM after 24 hrs by MTT assay relative to control. Type of data set: cell-based. The conditions noted are these: mouse, read-out: Activity. In outline: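 Murine J774 macrophages were exposed for 24 h to compounds at 10 μM, then incubated 1 h with 0.2 mg/mL MTT. Viability was read from mitochondrial reduction of MTT to purple formazan, expressed as percent viability, and averaged over three experiments.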
A general note: Tetrazolium dyes change colour on reduction, which living cells bring about.

Data set [11] concerns Pseudomonas aeruginosa. Description: Antibacterial activity against Pseudomonas aeruginosa PA22 (PT629) expressing MexXY after 24 hrs by geometric microdilution method. The data set is classed as functional.
For data set [12], the system named is Staphylococcus aureus. Description: Antibacterial activity against fluoroquinolone-resistant Staphylococcus aureus 1199B expressing NorA efflux pump after 24 hrs by geometric microdilution method. The data set is classed as functional. The method in brief:
as §1

For data set [13], the system named is Escherichia coli. Description: Antibacterial activity against Escherichia coli PAZ505H8101 expressing AAC6'-1B after 24 hrs by geometric microdilution method. The data set is classed as functional. The conditions noted are these: PAZ505H8101, 24 h.
Data set [14] deals with Staphylococcus aureus. The data set is described as follows: Antibacterial activity against Staphylococcus aureus expressing aminoglycoside-6'-N-acetyltransferase/2''-O-phosphoryltransferase after 24 hrs by geometric microdilution method. The data set is classed as functional. In outline:
as §1

In data set [15] the test system is Staphylococcus aureus. Description: Antibacterial activity against healthcare-acquired methicillin-resistant Staphylococcus aureus ATCC 33592 after 24 hrs by geometric microdilution method. To be noted: ATCC 33592, 24 h. Type of data set: functional. In outline: as §1
Data set [16] has as its system Acinetobacter lwoffii. Description: Antibacterial activity against Acinetobacter lwoffii AI.88-483 expressing APH3'-6A after 24 hrs by geometric microdilution method. To be noted: AI.88-483, 24 h. The data set is classed as functional.
The test system of data set [17] is Pseudomonas aeruginosa. Description: Antibacterial activity against Pseudomonas aeruginosa ATCC 27853 after 24 hrs by geometric microdilution method. Type of data set: functional. To be noted: ATCC 27853, 24 h.
Data set [18] is described as follows: Ratio of cytotoxicity against murine J774 cells to antibacterial activity against vancomycin-resistant Staphylococcus aureus VRS2. The data set is classed as toxicity, cell-based. The conditions noted are these: mouse.
A short description of data set [19]: Ratio of cytotoxicity against murine J774 cells to antibacterial activity against Pseudomonas aeruginosa PA22 (PT629) expressing MexXY. To be noted: mouse. Type of data set: toxicity, cell-based.
Data set [20] in a line: Ratio of cytotoxicity against murine J774 cells to antibacterial activity against Pseudomonas aeruginosa ATCC 27853. Type of data set: toxicity, cell-based. To be noted: mouse.
Data set [21] in a line: Ratio of cytotoxicity against murine J774 cells to antibacterial activity against Pseudomonas aeruginosa F03 expressing AAC6'-2A. Type of data set: toxicity, cell-based. The conditions noted are these: mouse.
The nature of data set [22]: Ratio of cytotoxicity against murine J774 cells to antibacterial activity against healthcare-acquired methicillin-resistant Staphylococcus aureus ATCC 33592. Type of data set: toxicity, cell-based. The conditions noted are these: mouse.

As to `CCCCCCO[C@@H]1[C@@H](N)[C@@H](O[C@H]2[C@H](O)[C@@H](OCCCCCC)[C@H](N)C[C@@H]2N)O[C@H](CN)[C@H]1OCCCCCC`, the MIC with Acinetobacter lwoffii [1] amounted to 4 µg/mL (≈ 6.96 µM); with Pseudomonas aeruginosa [2], 8 µg/mL (≈ 13.9 µM); in the data set with Klebsiella pneumoniae, 8 µg/mL (≈ 13.9 µM); against Staphylococcus aureus [3], 4 µg/mL (≈ 6.96 µM); against Staphylococcus aureus [4] it was 8 µg/mL (≈ 13.9 µM); against Escherichia coli [5], 4 µg/mL (≈ 6.96 µM). Moreover, the MIC in the data set with Staphylococcus aureus [6] turned out to be 4 µg/mL (≈ 6.96 µM); with Escherichia coli [7], 4 µg/mL (≈ 6.96 µM); against Staphylococcus aureus [8], 4 µg/mL (≈ 6.96 µM); against Staphylococcus aureus [9], 8 µg/mL (≈ 13.9 µM); with Pseudomonas aeruginosa [11] it was 8 µg/mL (≈ 13.9 µM); with Staphylococcus aureus [12], 4 µg/mL (≈ 6.96 µM). The MIC in the data set on Escherichia coli [13] turned out to be 4 µg/mL (≈ 6.96 µM); in the data set on Staphylococcus aureus [14] it was 8 µg/mL (≈ 13.9 µM); against Staphylococcus aureus [15], 4 µg/mL (≈ 6.96 µM); against Acinetobacter lwoffii [16], 64 µg/mL (≈ 111 µM); against Pseudomonas aeruginosa [17], 8 µg/mL (≈ 13.9 µM). Besides, the viability at 24 h, 10 µM in data set [10] came to 40%.

In the case of `CCCCCCCCCO[C@@H]1[C@@H](N)[C@@H](O[C@H]2[C@H](O)[C@@H](OCCCCCCCCC)[C@H](N)C[C@@H]2N)O[C@H](CN)[C@H]1O`, the selectivity ratio is over 5 in [18], 2.5 in data set [19], 2.5 in data set [20] and 2.5 in [21]. The MIC is 4 µg/mL (≈ 6.96 µM) in the data set with Pseudomonas aeruginosa [2]; 2 µg/mL (≈ 3.48 µM) with Staphylococcus aureus [3]; 4 µg/mL (≈ 6.96 µM) in the data set on Staphylococcus aureus [4]; 4 µg/mL (≈ 6.96 µM) with Escherichia coli [5]; 2 µg/mL (≈ 3.48 µM) against Staphylococcus aureus [6]; 4 µg/mL (≈ 6.96 µM) in the data set on Escherichia coli [7]. Also, the MIC against Staphylococcus aureus [8] is 2 µg/mL (≈ 3.48 µM); with Staphylococcus aureus [9] it was 4 µg/mL (≈ 6.96 µM); in the data set on Pseudomonas aeruginosa [11], 4 µg/mL (≈ 6.96 µM); in the data set on Staphylococcus aureus [12], 8 µg/mL (≈ 13.9 µM); against Escherichia coli [13] it was 2 µg/mL (≈ 3.48 µM); with Staphylococcus aureus [14], 4 µg/mL (≈ 6.96 µM). For the same compound, the MIC with Staphylococcus aureus [15] and against Pseudomonas aeruginosa [17] was 4 µg/mL (≈ 6.96 µM) each time. Moreover, the viability at 24 h, 10 µM in data set [10] turned out to be 75%.

Consider `NC[C@H]1O[C@H](O[C@H]2[C@H](O)[C@@H](OCCCCCCc3ccc4ccccc4c3)[C@H](N)C[C@@H]2N)[C@H](N)[C@@H](OCCCCCCc2ccc3ccccc3c2)[C@@H]1O`, for which the MIC with Pseudomonas aeruginosa [2] was 64 µg/mL (≈ 86.1 µM); in the data set on Staphylococcus aureus [3], 64 µg/mL (≈ 86.1 µM); in the data set with Escherichia coli [5], 128 µg/mL (≈ 172 µM); in the data set with Staphylococcus aureus [6], 64 µg/mL (≈ 86.1 µM); against Escherichia coli [7], 128 µg/mL (≈ 172 µM); in the data set with Staphylococcus aureus [8] it was over 128 µg/mL. Also, the MIC is over 128 µg/mL with Staphylococcus aureus [9]; 64 µg/mL (≈ 86.1 µM) in the data set with Pseudomonas aeruginosa [11]; over 128 µg/mL against Staphylococcus aureus [12]; 64 µg/mL (≈ 86.1 µM) against Escherichia coli [13]; 128 µg/mL (≈ 172 µM) with Staphylococcus aureus [14]; over 128 µg/mL in the data set on Staphylococcus aureus [15]. The same compound gave an MIC in the data set on Pseudomonas aeruginosa [17] of 32 µg/mL (≈ 43.1 µM). The viability at 24 h, 10 µM in data set [10] is under 50%.

On to `NC[C@H]1O[C@H](O[C@H]2[C@H](O)[C@@H](OCCCCc3ccc4ccccc4c3)[C@H](N)C[C@@H]2N)[C@H](N)[C@@H](OCCCCc2ccc3ccccc3c2)[C@@H]1O`, for which the MIC was 4 µg/mL (≈ 5.82 µM) in the data set on Acinetobacter lwoffii [1]; 8 µg/mL (≈ 11.6 µM) in the data set on Pseudomonas aeruginosa [2]; 32 µg/mL (≈ 46.6 µM) with Klebsiella pneumoniae; 2 µg/mL (≈ 2.91 µM) against Staphylococcus aureus [3]; 0.25 µg/mL (≈ 0.364 µM) in the data set on Staphylococcus aureus [4]; 8 µg/mL (≈ 11.6 µM) in the data set on Escherichia coli [5]. Further, the MIC in the data set with Staphylococcus aureus [6] was 1 µg/mL (≈ 1.46 µM); against Escherichia coli [7], 8 µg/mL (≈ 11.6 µM); in the data set on Staphylococcus aureus [8], 2 µg/mL (≈ 2.91 µM); against Staphylococcus aureus [9], 1 µg/mL (≈ 1.46 µM); against Pseudomonas aeruginosa [11], 8 µg/mL (≈ 11.6 µM); against Staphylococcus aureus [12] it was 2 µg/mL (≈ 2.91 µM). Moreover, the MIC against Escherichia coli [13] amounted to 4 µg/mL (≈ 5.82 µM); with Staphylococcus aureus [14], 2 µg/mL (≈ 2.91 µM); in the data set on Staphylococcus aureus [15], 2 µg/mL (≈ 2.91 µM); against Acinetobacter lwoffii [16], 64 µg/mL (≈ 93.2 µM); in the data set on Pseudomonas aeruginosa [17], 4 µg/mL (≈ 5.82 µM). Moreover, the selectivity ratio in [18] was over 5. Also, in data set [10], the viability at 24 h, 10 µM was determined as 80%.

`NC[C@H]1O[C@H](O[C@H]2[C@H](O)[C@@H](OCCCc3ccc4ccccc4c3)[C@H](N)C[C@@H]2N)[C@H](N)[C@@H](OCCCc2ccc3ccccc3c2)[C@@H]1O`: the results for the selectivity ratio in data set [18] and in data set [22] were 11 and 5.5, respectively. Further, the MIC came to 16 µg/mL (≈ 24.3 µM) in the data set on Pseudomonas aeruginosa [2]; 2 µg/mL (≈ 3.04 µM) against Staphylococcus aureus [3]; 0.5 µg/mL (≈ 0.759 µM) in the data set with Staphylococcus aureus [4]; 16 µg/mL (≈ 24.3 µM) in the data set with Escherichia coli [5]; 1 µg/mL (≈ 1.52 µM) in the data set on Staphylococcus aureus [6]; 16 µg/mL (≈ 24.3 µM) with Escherichia coli [7]. Besides, the MIC against Staphylococcus aureus [8] was determined as 1 µg/mL (≈ 1.52 µM); in the data set with Staphylococcus aureus [9], 1 µg/mL (≈ 1.52 µM); with Pseudomonas aeruginosa [11] it was 16 µg/mL (≈ 24.3 µM); in the data set with Staphylococcus aureus [12], 2 µg/mL (≈ 3.04 µM); against Escherichia coli [13], 8 µg/mL (≈ 12.1 µM); in the data set with Staphylococcus aureus [14] it was 2 µg/mL (≈ 3.04 µM). The MIC against Staphylococcus aureus [15] was found to be 2 µg/mL (≈ 3.04 µM); in the data set with Pseudomonas aeruginosa [17], 4 µg/mL (≈ 6.07 µM). Besides, the viability at 24 h, 10 µM in data set [10] worked out at 90%.
